Assay results from ChEMBL document CHEMBL4425095, “Novel Cephalosporins Selectively Active on Nonreplicating Mycobacterium tuberculosis” (J Med Chem, 2016).
Values after ≈ are worked out from the molar mass of the structure shown. Active and inactive are the calls of the source. No cut-off for these calls is given here.

Experiments:
[1] = system: Mycobacterium tuberculosis; assay: Antimycobacterial activity against non-replicating Mycobacterium tuberculosis mc2 6220 harboring panCD/lysA deletion mutant incubated for 3 days measured at OD580 = 0.1 by two-fold serial dilution method; format: functional
Method in brief: (§1)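 M. tuberculosis mc26220 washed twice in PBS-tyloxapol and resuspended in Sauton's-based nonreplicating medium (pH 5.0, butyrate 0.05%, BSA, tyloxapol, lysine, pantothenate, 0.5 mM NaNO2). Incubated at 1% O2, 5% CO2 with 2-fold serially diluted compound from DMSO. After 3 days, diluted 5-fold in fresh replicating medium for outgrowth at 20% O2. Reported as MIC90.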

[2] = system: Mycobacterium tuberculosis; assay: Antimycobacterial activity against replicating Mycobacterium tuberculosis mc2 6220 harboring panCD/lysA deletion mutant by two-fold serial dilution method; format: functional
Method in brief: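 M. tuberculosis mc26220 in replicating medium supplemented with glycerol (final 0.5%), OADC, casamino acids 0.05%, lysine 240 μg/mL and pantothenate 24 μg/mL. Exposed to 2-fold serially diluted compound from DMSO. OD580 read after 7 days at 20% O2, 5% CO2. Reported as MIC90.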

[3] = system: Mycobacterium tuberculosis; assay: Antimycobacterial activity against non-replicating Mycobacterium tuberculosis mc2 6220 harboring panCD/lysA deletion mutant incubated for 7 days measured at OD580 = 0.1 by two-fold serial dilution method; format: functional; method in brief: as §1
[4] = system: Mycobacterium tuberculosis; assay: Antimycobacterial activity against non-replicating Mycobacterium tuberculosis mc2 6220 harboring panCD/lysA deletion mutant incubated for 3 days measured at OD580 = 0.01 by two-fold serial dilution method; format: functional; method in brief: as §1
[5] = system: Mycobacterium tuberculosis; assay: Antimycobacterial activity against replicating Mycobacterium tuberculosis mc2 6220 harboring panCD/lysA deletion mutant incubated for 3 days measured at OD580 = 0.01 by two-fold serial dilution method; format: functional
[6] = system: Mycobacterium tuberculosis; assay: Antimycobacterial activity against non-replicating Mycobacterium tuberculosis mc2 6220 harboring panCD/lysA deletion mutant incubated for 6 days measured at OD580 = 0.1 by two-fold serial dilution method; format: functional; method in brief: as §1
[7] = system: Mycobacterium tuberculosis; assay: Antimycobacterial activity against non-replicating Mycobacterium tuberculosis mc2 6220 harboring panCD/lysA deletion mutant incubated for 7 days measured at OD580 = 0.01 by high throughput screen assay; format: functional, organism-based
[8] = system: Mycobacterium tuberculosis; assay: Antimycobacterial activity against non-replicating Mycobacterium tuberculosis mc2 6220 harboring panCD/lysA deletion mutant incubated for 6 days measured at OD580 = 0.01 by two-fold serial dilution method; format: functional; method in brief: as §1
[9] = system: Mycobacterium tuberculosis; assay: Antimycobacterial activity against non-replicating Mycobacterium tuberculosis mc2 6220 harboring panCD/lysA deletion mutant incubated for 7 days measured at OD580 = 0.01 by two-fold serial dilution method; format: functional; method in brief: as §1

SMILES | MIC90 [1] [mg/L] | MIC90 [2] [mg/L] | MIC90 [3] [mg/L] | MIC90 [9] [mg/L] | further results
COc1ccc(OCC(=O)N[C@@H]2C(=O)N3C(c4nc(C)no4)=C(C)CS[C@H]23)cc1 | 14.57 (≈ 35 µM) | >100 | – | – | –
CC1=CS[C@@H]2[C@H](NC(=O)COc3ccccc3)C(=O)N2[C@H]1CO | >100 | >100 | – | – | –
COC(=O)C1=C(C)CS[C@@H]2[C@H](NC(=O)CCc3ccc(OC)cc3)C(=O)N12 | – | 59.82 (≈ 153 µM) | 3.28 (≈ 8.4 µM) | – | MIC90 [4]: 0.39 mg/L (≈ 0.999 µM)
C#CCOC(=O)C1=C(C)CS[C@@H]2[C@H](NC(=O)CCc3ccc(Cl)cc3)C(=O)N12 | 7.85 (≈ 18.7 µM) | >100 | – | – | MIC90 [4]: 0.56 mg/L (≈ 1.34 µM)
CCCN[C@@H]1C(=O)N2C(C(=O)OCCC)=C(C)CS[C@H]12 | 2.69 (≈ 9.01 µM) | >100 | – | – | MIC90 [5]: >100 mg/L; MIC90 [4]: 0.7 mg/L (≈ 2.35 µM); MIC90 [6]: 0.45 mg/L (≈ 1.51 µM); Activity [7]: Active
COCC1=C(C)CS[C@@H]2[C@H](NC(=O)COc3ccccc3)C(=O)N12 | >100 | >96.74 | – | – | –
CCCc1noc(C2=C(C)CS[C@@H]3[C@H](NC(=O)COc4ccc(C)cc4)C(=O)N23)n1 | 14.31 (≈ 33.4 µM) | >100 | – | – | –
CC1=C(C(=O)O)N2C(=O)[C@@H](NC(=O)[C@H](N)c3ccccc3)[C@H]2SC1 [CEPHALEXIN ANHYDROUS] | 61.35 (≈ 177 µM) | 33.99 (≈ 97.8 µM) | 100 (≈ 288 µM) | – | MIC90 [5]: 33.99 mg/L (≈ 97.8 µM); MIC90 [4]: 97.93 mg/L (≈ 282 µM); MIC90 [6]: 70.42 mg/L (≈ 203 µM)
C#CCOC(=O)C1=C(C)CS[C@@H]2[C@H](NC(=O)CCc3ccccc3)C(=O)N12 | 19.97 (≈ 51.9 µM) | >100 | – | – | MIC90 [4]: 1.11 mg/L (≈ 2.89 µM)
CCCCOc1ccc(CCC(=O)N[C@@H]2C(=O)N3C(c4nc(C)no4)=C(C)CS[C@H]23)cc1 | 59.36 (≈ 130 µM) | >100 | – | – | –
CCCOC[C@H]1C(C)=CS[C@@H]2[C@H](NC(=O)COc3ccccc3)C(=O)N21 | >100 | >100 | – | – | –
CCCOC(=O)C1=C(C)CS[C@@H]2[C@H](NC(=O)COc3ccccc3)C(=O)N12 | 1.76 (≈ 4.51 µM) | >100 | 1.05 (≈ 2.69 µM) | 0.64 (≈ 1.64 µM) | MIC90 [8]: 0.64 mg/L (≈ 1.64 µM); MIC90 [5]: >100 mg/L; MIC90 [4]: 0.9 mg/L (≈ 2.3 µM); MIC90 [6]: 1.05 mg/L (≈ 2.69 µM); Activity [7]: Active
CCCOC(=O)C1=C(C)CS[C@@H]2[C@H](NC(=O)COc3ccc(OC)cc3)C(=O)N12 | – | >100 | 0.81 (≈ 1.93 µM) | 0.39 (≈ 0.927 µM) | –
CCCOC(=O)C1C(C)=CS[C@@H]2[C@H](NC(=O)CCc3ccc(OC)cc3)C(=O)N12 (some centres not stated) | – | 49.5 (≈ 118 µM) | <0.23 | 0.21 (≈ 0.502 µM) | –
COC(=O)C1=C(C)CS[C@@H]2[C@H](NC(=O)CCc3ccccc3)C(=O)N12 | – | >100 | 1.27 (≈ 3.52 µM) | 10.4 (≈ 28.9 µM) | –
CC1=C(c2nc(C)no2)N2C(=O)[C@@H](NC(=O)COc3ccc(C(F)(F)F)cc3)[C@H]2SC1 | 5.26 (≈ 11.6 µM) | >100 | – | – | –
CCCCOC(=O)C1=C(C)CS[C@@H]2[C@H](NC(=O)COc3ccc(OC)cc3)C(=O)N12 | – | >100 | 1.12 (≈ 2.58 µM) | 0.71 (≈ 1.63 µM) | –

SMILES | MIC90 [1] [mg/L] | MIC90 [2] [mg/L] | MIC90 [3] [mg/L] | MIC90 [9] [mg/L] | further results
CCOC(=O)C1=C(C)CS[C@@H]2[C@H](NC(=O)COc3ccc(Cl)cc3)C(=O)N12 | – | >100 | 2.38 (≈ 5.79 µM) | 1.07 (≈ 2.6 µM) | –
COC(=O)C1=C(C)CS[C@@H]2[C@H](NC(=O)COc3ccccc3)C(=O)N12 | – | >100 | 2.93 (≈ 8.08 µM) | 2.07 (≈ 5.71 µM) | –
CC1=C(c2nc(C)no2)N2C(=O)[C@@H](NC(=O)COc3cccc(Cl)c3)[C@H]2SC1 | 2.59 (≈ 6.15 µM) | >100 | – | – | –
C#CCOC(=O)C1=C(C)CS[C@@H]2[C@H](NC(=O)COc3ccc(Cl)cc3)C(=O)N12 | – | >100 | 3.95 (≈ 9.39 µM) | 1.53 (≈ 3.64 µM) | –
CCOC(=O)C1=C(C)CS[C@@H]2[C@H](NC(=O)COc3ccc(OC)cc3)C(=O)N12 | – | 47.1 (≈ 116 µM) | 0.89 (≈ 2.19 µM) | 0.53 (≈ 1.3 µM) | –
CCCOC(=O)C1=C(C)CS[C@@H]2[C@H](NC(=O)COc3ccc(Cl)cc3)C(=O)N12 | – | >100 | 1.34 (≈ 3.15 µM) | 0.66 (≈ 1.55 µM) | –
CCCc1noc(C2=C(C)CS[C@@H]3[C@H](NC(=O)c4ccc(Cl)cc4)C(=O)N23)n1 | – | >100 | 2.28 (≈ 5.44 µM) | 1.06 (≈ 2.53 µM) | –
CCCCOc1ccc(CCC(=O)N[C@@H]2C(=O)N3C(c4nc(CCC)no4)=C(C)CS[C@H]23)cc1 | – | >100 | 0.76 (≈ 1.57 µM) | 0.47 (≈ 0.97 µM) | –
CCCCOC(=O)C1=C(C)CS[C@@H]2[C@H](NC(=O)COc3ccc(Cl)cc3)C(=O)N12 | – | >100 | 1.01 (≈ 2.3 µM) | 0.43 (≈ 0.98 µM) | –
CCCOC(=O)N[C@@H]1C(=O)N2C(C(=O)OCCC)=C(C)CS[C@H]12 | 2.61 (≈ 7.62 µM) | 55.44 (≈ 162 µM) | – | – | MIC90 [5]: 55.44 mg/L (≈ 162 µM); MIC90 [4]: 3.11 mg/L (≈ 9.08 µM); MIC90 [6]: 0.52 mg/L (≈ 1.52 µM); Activity [7]: Active
CC1=C(c2nc(C)no2)N2C(=O)[C@@H](NC(=O)COc3ccc(C)cc3)[C@H]2SC1 | 7.42 (≈ 18.5 µM) | >100 | – | – | –
C=CC1=C(C(=O)O)N2C(=O)[C@@H](NC(=O)/C(=N\O)c3csc(N)n3)[C@H]2SC1 | – | 4.11 (≈ 10.4 µM) | >100 | 77.84 (≈ 197 µM) | –
COC[C@H]1C(C)=CS[C@@H]2[C@H](NC(=O)COc3ccccc3)C(=O)N21 | – | >87.82 | >34.84 | >34.84 | –
CCCc1noc(C2=C(C)CS[C@@H]3[C@H](NC(=O)Cc4ccc(Cl)cc4)C(=O)N23)n1 | 2.63 (≈ 6.07 µM) | >100 | – | – | –
CCOC(=O)C1=C(C)CS[C@@H]2[C@H](NC(=O)CCc3ccccc3)C(=O)N12 | – | >100 | 1.15 (≈ 3.07 µM) | 0.47 (≈ 1.26 µM) | –
COc1ccc(CCC(=O)N[C@@H]2C(=O)N3C(C(=O)OCc4ccccc4)=C(C)CS[C@H]23)cc1 | – | >100 | 0.42 (≈ 0.9 µM) | 0.39 (≈ 0.836 µM) | –
CCCc1noc(C2=C(C)CS[C@@H]3[C@H](NC(=O)CCc4ccc(C)cc4)C(=O)N23)n1 | – | >100 | 2.32 (≈ 5.44 µM) | 0.98 (≈ 2.3 µM) | –
